# The list is not random: actives were taken first. Their share in the collection is about 2.6%.
# SENP1 inh: inhibitors of human SENP1 SUMO protease catalytic domain | Q9P0U3 | recombinant SENP1 catalytic domain, CyPet-SUMO1-YPet FRET cleavage | inhibition, % at 10 µM | 0.21% of 360,000 active;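 active means inhibition at least 30% at 10 µM, raw YFP signal under a set limit, fluorescence ratio 0.5 to 1.5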;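 further: 0% = enzyme with DMSO and 100% = no enzyme wells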
# Target sequence (Q9P0U3 419-644 limits assumed): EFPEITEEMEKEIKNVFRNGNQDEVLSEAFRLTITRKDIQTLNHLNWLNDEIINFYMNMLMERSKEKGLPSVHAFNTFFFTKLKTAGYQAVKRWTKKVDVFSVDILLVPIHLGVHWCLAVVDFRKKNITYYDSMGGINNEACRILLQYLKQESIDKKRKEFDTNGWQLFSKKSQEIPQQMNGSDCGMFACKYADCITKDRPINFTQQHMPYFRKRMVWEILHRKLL
#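 Controls: no-enzyme wells low, DMSO-plus-enzyme wells high control. Test system: human recombinant His6-tagged SENP1 catalytic domain enzyme. Reagent: SFCypet-SUMO1-SFYpet FRET protein substrate, 25 nM final. Doses: one dose per compound, 10 µM, 0.5% DMSO. Detection: FRET, CFP and YFP emission. Timing: 50 min reaction at room temperature.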
# Platelet DG rel: modulates dense granule release in human platelets. human platelet-rich plasma, SFLLRN dense granule ATP release, luminescence. inhibition, %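 (compounds screened at 7.5 µM in platelet-rich plasma)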. 0.22% of 300,000 active;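 active means mean replicate score, as percent of positive control, at or above 50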
# SENP8 block-1: SENP8 (human) protease inhibition. recombinant SENP8, Nedd8 substrate fluorescence. inhibition, % at 20 µM. AID 602440. Q96LD8. 0.64% of 360,000 active; in the data active means inhibition mostly above about 40%, no sharp cut-off; inactive means mostly below about 27%
# Target sequence (Q96LD8 whole entry, looked up): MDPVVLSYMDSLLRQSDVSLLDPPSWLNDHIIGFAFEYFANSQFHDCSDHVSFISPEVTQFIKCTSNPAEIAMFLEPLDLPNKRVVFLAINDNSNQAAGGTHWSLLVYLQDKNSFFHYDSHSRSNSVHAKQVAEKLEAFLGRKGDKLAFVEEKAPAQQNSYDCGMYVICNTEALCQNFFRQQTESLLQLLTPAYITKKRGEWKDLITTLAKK
# SENP6 inh: blocks the human protease SENP6 | 1.8% of 330,000 active | AID 2599 | inhibition, % at 10 µM | Q9GZR1 | Recombinant SENP6 catalytic domain, aminoluciferin luminescence;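 active means inhibition above about 50% at the single tested dose, limit read from the data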;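 further: plate controls were DMSO wells with enzyme for no effect and DMSO wells lacking enzyme for full effect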
# SENP7 inh: inhibitors of human SENP7 protease | Q9BQF6 | recombinant SENP7, Z-RLRGG-aminoluciferin luminescence, 40 min | inhibition, % at 5 µM | 1.5% of 330,000 active | AID 434973;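 active means inhibition above about 50% at the single test dose, limit read from the data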;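 further: plate controls were DMSO with enzyme for no effect and no enzyme buffer wells for full effect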
# SENP8 block-2: blocks the human protease SENP8; Q96LD8; purified SENP8, Z-RLRGG-aminoluciferin cleavage, luminescence; inhibition, % at 10 µM; 1.2% of 330,000 active; AID 2540; in the data active means inhibition above about 50%
# SENP8 confirm: human SENP8 inhibition, confirmed; shares compounds with SENP7 inh; Recombinant SENP8, Z-RLRGG-aminoluciferin luminescence, 60 min; inhibition, % at 12.5 µM; 40% of 6,200 active;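 active means mean inhibition across replicates above about 50%, limit read from the data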
# SENP6 conf: human SENP6 inhibition, confirmed. inhibition, % at 12.5 µM. shares compounds with SENP7 inh. 58% of 6,200 active. recombinant SENP6, Z-RLRGG-aminoluciferin luminescence
# SENP7 confirm: human SENP7 inhibition, confirmed. 69% of 6,200 active. shares compounds with SENP7 inh. inhibition, % at 12.5 µM. recombinant SENP7, Z-RLRGG-aminoluciferin luminescence, 40 min. AID 488917
# Casp3 SENP sel: inhibits human caspase-3 in SENP selectivity test; shares compounds with SENP7 inh; AID 488918; inhibition, % at 12.5 µM; 60% of 6,200 active; purified caspase-3, Z-DEVD-aminoluciferin luminescence, 60 min;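 active means mean inhibition above about 50%, limit read from the data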;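 further: plate controls were enzyme with DMSO for no effect and wells without caspase-3 for full effect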
# SENP luc ctr: luminescence interference (SENP counter-screen); shares compounds with SENP7 inh; Pre-incubated SENP8/Z-RLRGG-aminoluciferin, luciferase luminescence interference; inhibition, % at 12.5 µM; 39% of 6,200 active; AID 488919;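 active means mean inhibition above about 50% when retested at one dose, limit read from the data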;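 further: plate controls were DMSO wells with completed reaction for no effect and substrate without enzyme for full effect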
# An asterisk follows results filed as active; i = inactive; . = no result shown.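 How the source made its calls, unless noted: active means mean inhibition above about 50% in the one-dose retest (limit read from the data); inactive means the rest.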
SMILES,SENP1 inh,Platelet DG rel,SENP8 block-1,SENP6 inh,SENP7 inh,SENP8 block-2,SENP8 confirm,SENP6 conf,SENP7 confirm,Casp3 SENP sel,SENP luc ctr
CCCCNc1c(-c2ccc(SC3CCCCC3)cc2)nc2ccccn12,-28,7,i,83*,30,63*,-22,7,13,17,3
CCN(CC)Cc1cc(C(=O)O)c(C)o1,3,12,6,-13,1,-5,.,.,.,.,.
CN1CCN(C(=O)CCCN2C(=O)/C(=C/c3cccc(Br)c3)SC2=S)CC1,2,-8,20,52*,-4,5,47,37,44,22,36
CC(C)(C)N1C(=O)Cc2c1nc(N)c1c(N)nc(N3CCCCC3CO)c(C#N)c21 (centres undefined),-55,-8,i,93*,94*,97*,20,26,9,1,0
O=Cc1ccc(OCc2ccc3c(c2)OCO3)cc1,-1,10,32,77*,71*,62*,73*,73*,92*,81*,83*
COc1ccc(C2NC(=O)CS2)cc1OC (centres undefined),2,-10,23,-17,-6,-5,.,.,.,.,.
COc1cccc(N=Nc2c(N)[nH][nH]c2=O)c1,2,-7,38,0,22,0,.,.,.,.,.
O=C(O)c1ccc(N/N=C/c2c[nH]c3ccccc23)cc1,7,11,-279,97*,100*,98*,98*,100*,102*,96*,97*
CC[C@]12c3[nH]c4ccc(Cl)cc4c3CCN1C(=O)[C@@H](CC(=O)NCCCN(C)C)C[C@@H]2C(=O)N1CCN(C(=O)c2ccco2)CC1,1,.,12,.,-2,.,.,.,.,.,.
Cc1ccsc1C=Nc1ccc(O)cc1,4,3,97*,68*,38,8,29,16,-14,13,6
CCN1CCN(c2nc(N)c([N+](=O)[O-])c(Nc3cccc(C)c3)n2)CC1,3,-49,19,-9,-7,-8,.,.,.,.,.
Cc1nc2ccc(N=NC3=C(O)CC(C)(C)CC3=O)cc2s1,9,-2,19,14,2,-1,.,.,.,.,.
CCN(CC(=O)Nc1ccc(NC(C)=O)cc1)C(=O)CCCc1nc2ccccc2s1,0,.,19,7,-3,-10,.,.,.,.,.
C=C(C)C(O)CC/C(C)=C/Cc1c(O)ccc(C(=O)/C=C/c2ccc(O)cc2)c1O (centres undefined),8,.,36,88*,65*,90*,97*,96*,99*,37,39
CCCc1nc(-c2ccc(-c3ccc(F)cc3)cc2)no1,1,-7,13,52*,57*,6,14,16,20,28,13
COc1ccccc1CNC(=O)[C@H](C)NC(=O)C1CCN(C(=O)[C@H](CCSC)NC(=O)OC(C)(C)C)CC1,0,-1,18,-4,-8,0,.,.,.,.,.
Cc1ccc(C)c(-c2nc3cc(N)ccc3o2)c1,-60,1,-413,55*,17,30,27,27,69*,26,50*
c1ccc(-c2ncc(-c3ccn[nH]3)s2)cc1,-2,13,-387,91*,91*,83*,84*,85*,98*,87*,59*
COc1ccccc1C(C#N)N1N=C(C)CC1(C)C (centres undefined),0,-7,1,-3,-2,4,.,.,.,.,.
C/C=C\C(=O)Nc1cccc(C2=NOC3(C2)C[C@@H](C(N)=O)N(C(=O)c2ccc(OC)cc2)C3)c1 (some centres undefined),.,6,.,6,-1,12,.,.,.,.,.
COc1ccc2[nH]cc(/C=C/C(=O)c3ccccc3)c2c1,-32,16,-291,58*,49,39,75*,71*,85*,25,85*

# Assay outcomes as filed in PubChem BioAssay.
